Compound activity (PubChem BioAssay)
A selection: hits, their analogues and other compounds. The true share with any hit is near 2.2%.
Autophagy mod – autophagy modulators in MEF cells, primary screen, imaging, high-content, MEF GFP-LC3; calls only at 10 µM (by protocol); 190,000 compounds, 0.98% hits; AID 463193, 2010; MEF GFP-LC3 puncta imaging; test concentration mostly 10 µM;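 active = percentage of spot-positive cells more than 3 SD above its plate mean, without a fluorescence outlier flag or 80% toxicity; inconclusive = no clear call, values can overlap the other calls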
bCat KO growth – primary screen for growth suppressors in beta-catenin knockout HCT116 cells (colon tumor, human); HCT116 beta-catenin knockout viability, CellTiter-Glo, 60 h; active compounds read low; viability, % at 10 µM; 140,000 compounds, 1.5% hits; AID 818, 2007;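 active = viability at or under a set limit, the compound median less 4 SD, cut at about 6% in these data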
SDO1 yeast rescue – growth rescue of sdo1-depleted yeast, primary screen, S. cerevisiae, bone marrow failure model; S. cerevisiae sdo1-depleted JHY4D growth rescue, OD600 30 h; active compounds read high; pdr5 snq2 efflux-pump mutant strain; z-score at 10 µM; 140,000 compounds, 0.21% hits; AID 817, 2007;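 active = z-score above 3 at both the 24 hr and the 30 hr optical density reads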
PTEN del growth – growth suppression of PTEN-null HCT116, primary screen, cell-based, CellTiter-Glo | AID 827, 2007 | HCT116 PTEN-null viability, 60 h; active compounds read low | 140,000 compounds, 1.2% hits | viability, % at 10 µM;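 active = viability at or below a set limit, 4 SD under the median of all tested compounds, cut at about 3.7% in these data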;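 also: PTEN knockout HCT116 line with beta catenin targeted HCT116 as companion control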
Dynein cargo inh – inhibitors of GR-EGFP nuclear translocation, primary screen, dynein cargo transport inhibitor project, imaging, high-content, 3617.4 mouse cells; z-score, hits read low; 220,000 compounds, 0.47% hits; test concentration mostly 20 µM; stimulated with dexamethasone, 1 µM; active compounds read low;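 active = plate z-score of nuclear minus cytoplasmic receptor signal below a set negative limit, without overly bright fluorescence or cell loss, cut at about -3.5 in these data, passing the limit was not always enough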;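 also: z-score of nuclear minus cytoplasmic ring GR-EGFP intensity difference per well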
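Buffer or medium: tetracycline-free induction medium containing charcoal-stripped FBS / Reagent: dexamethasone agonist, 1.0 µM final, for 30 min / Technique: automated 10x imaging of fixed Hoechst-stained cells / Times: induction 48 h, compound 1 h, agonist 30 min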
Dynein confirm – dynein cargo transport inhibitors, GR-EGFP translocation, confirmation, imaging, high-content imaging, GR-EGFP cells; shares compounds with Dynein cargo inh; 3617.4 GR-EGFP nuclear translocation imaging, dexamethasone-induced; calls only at 20 µM; 1,000 compounds, 69% hits;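 active = inhibition of receptor movement into the nucleus at or above a set limit in both runs, with normal cell brightness and cell count; inconclusive = limit reached in only one run, brightness and count normal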;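 also: dexamethasone at 1 µM final in well for 30 min; nuclear minus cytoplasmic GR-EGFP mean intensity difference in channel 2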
Large screens that a line does not name were inactive (follow-up assays come after a bar, where shown).

CCCCCCc1cc2cc(C(=O)NCc3ccccc3)c(=N)oc2cc1O	none
O=C(Nc1ccc(Cl)cc1)/C(=C/c1cccc(O)c1)c1nc2ccccc2s1	Autophagy mod active, bCat KO growth 2.2, PTEN del growth 1.9, Dynein cargo inh -6 | Dynein confirm active
O=[N+]([O-])c1ccc(S(=O)(=O)CC(CN2CCCCC2)N2CCCCC2)cc1 (centres undefined)	none (no result: bCat KO growth, SDO1 yeast rescue, PTEN del growth) | Dynein confirm active
COc1ccc(C(C)=O)cc1CSc1ncccn1	none (no result: bCat KO growth, SDO1 yeast rescue, PTEN del growth)
COc1ccccc1-c1cc(C(F)(F)F)nc(S(C)(=O)=O)n1	bCat KO growth 2.6, Dynein cargo inh -4.6 | Dynein confirm active
O=C1N=C2N(CCN3CCCCC3)c3ccccc3N2/C1=C\c1ccc([N+](=O)[O-])o1	Dynein cargo inh -4 (no result: bCat KO growth, SDO1 yeast rescue, PTEN del growth) | Dynein confirm active
CC1=NN(c2cccc(C(=O)O)c2)C(=O)/C1=C\C=C/c1ccccc1	Dynein cargo inh -5.6 (no result: bCat KO growth, SDO1 yeast rescue, PTEN del growth) | Dynein confirm active
COc1ccc2cc(C3CC(c4ccco4)=NN3S(=O)(=O)c3ccccc3)c(Cl)nc2c1 (centres undefined)	none
COc1ccc(CC(=O)n2[nH]c(=O)ccc2=O)cc1OC	Dynein cargo inh -3.6 (no result: Autophagy mod, bCat KO growth, SDO1 yeast rescue, PTEN del growth) | Dynein confirm inactive
Cc1cc(NS(=O)(=O)c2ccc(NC(=O)CSc3nc4ncc(Cl)cc4[nH]3)cc2)nc(C)n1	none (no result: Autophagy mod, bCat KO growth, SDO1 yeast rescue, PTEN del growth)
CCCCCCCOC(=O)C[N+](C)(C)CCOC1CC2CCC1(C)C2(C)C (centres undefined)	bCat KO growth 1.6, PTEN del growth 1.3, Dynein cargo inh -4.6 | Dynein confirm inactive
C#CC(=O)N(c1ccc(OC)cc1OC)C(C(=O)NC1CCCC1)c1cccs1 (centres undefined)	Dynein cargo inh -4.4 (no result: bCat KO growth, SDO1 yeast rescue, PTEN del growth) | Dynein confirm active
Cc1ccc(N=c2c([N+](=O)[O-])nn(-c3ccccc3)n2O)c(C)c1	none
Cc1nc2c(=O)n(C)c(=O)n(C)c2nc1Cl	bCat KO growth 3.6, Dynein cargo inh -6.2 | Dynein confirm active
N#C/C(C(=O)c1ccccc1)=C1/SC=C(N)N1c1ccccc1	none | Dynein confirm inactive
O=S(=O)(NCC1CCCO1)c1ccc(S(=O)(=O)N(Cc2ccc(F)cc2)C2CCCCC2)cc1 (centres undefined)	none (no result: bCat KO growth, SDO1 yeast rescue, PTEN del growth)
COC(=O)c1cc(=O)n(CCc2ccc(OC)cc2)c(=Nc2ccc(F)c(Cl)c2)s1	Dynein cargo inh -4.4 | Dynein confirm active
O=[N+]([O-])c1ccc(-c2cnc(SCc3ccccc3Cl)[nH]2)cc1	none
COc1ccc(CC(NC(C)=O)C(=O)NC2CCN(S(=O)(=O)c3ccccc3)CC2)cc1OC (centres undefined)	none
COc1ccc(N2CCN(C(=O)c3ccc(OCc4c(C)noc4C)c(OC)c3)CC2)cc1	none
Nc1nc(Nc2ccccc2)sc1C(=O)c1ccccc1	none (no result: Autophagy mod, bCat KO growth, SDO1 yeast rescue, PTEN del growth)
O=C(Cn1ncc(Cl)c(Cl)c1=O)N1CCN(S(=O)(=O)c2ccc3ccccc3c2)CC1	Autophagy mod active, bCat KO growth 1.1, PTEN del growth 1.1, Dynein cargo inh -4 | Dynein confirm active
O=c1[nH]c(CS(=O)(=O)c2ccccc2)nc2ccccc12	none
O=C1C=CC(O)(c2cc(=O)c3c(O)cc(O)cc3o2)C=C1	bCat KO growth 1.1, PTEN del growth 1.3, Dynein cargo inh -6.7 | Dynein confirm active
O=C(O)c1ccc(C=C(c2nc3ccccc3s2)c2nc3ccccc3s2)cc1	Dynein cargo inh -4.6 (no result: bCat KO growth, SDO1 yeast rescue, PTEN del growth) | Dynein confirm active
O=C(/C=C\c1ccccc1OC(=O)c1ccccc1F)c1cc2ccccc2o1	bCat KO growth 3.3, PTEN del growth 2.0, Dynein cargo inh -4.7 | Dynein confirm active
CC12CCC(C(=O)Nc3nc4ccc(Br)cc4s3)(OC1=O)C2(C)C (centres undefined)	none (no result: bCat KO growth, SDO1 yeast rescue, PTEN del growth)
Cc1ccc(CC(=O)NC2CCSC2=O)cc1 (centres undefined)	none (no result: bCat KO growth, SDO1 yeast rescue, PTEN del growth)
Cn1c(=O)c(Nc2ccc(Cl)cc2)c2c3c(cccc31)C(=O)c1ccccc1-2	Autophagy mod active (no result: bCat KO growth, SDO1 yeast rescue, PTEN del growth) | Dynein confirm active
CCN(CC)S(=O)(=O)c1ccc(C)c(C)c1	none
C#CCOCCOCCOCCNc1nc(N2CCN(C(=O)Cn3cc(CCCN=C(N)N)nn3)CC2)nc(N2CCN(C(=O)[C@H]([C@@H](C)CC)n3cc(CCCN=C(N)N)nn3)CC2)n1	none
COc1ccc(-c2cc(C(F)(F)F)n3nc(C(=O)Nc4cc(C)on4)cc3n2)cc1OC	none
CC(=O)OC(C(=O)NCc1ccc(F)cc1)c1ccccn1 (centres undefined)	none
O=C(c1nnsc1S(=O)(=O)c1ccc(Cl)cc1)N1CCOCC1	Dynein cargo inh -6 (no result: bCat KO growth, SDO1 yeast rescue, PTEN del growth) | Dynein confirm active
COc1ccc(Oc2c(Cl)cnn(-c3ccc(F)cc3)c2=O)cc1	none
CC(C)(C)C(=O)/C=c1\[nH]c(=O)/c(=C\c2ccc(F)cc2)s1	none
CC(=O)Nc1nc(C)c(-c2csc(Nc3ccc(O)cc3)n2)s1	none
COc1ccc(N/N=C/c2c(C(=O)O)ccc3ccccc23)cc1	none (no result: Autophagy mod, bCat KO growth, SDO1 yeast rescue, PTEN del growth)
O=C(/C=C/Sc1ccccc1)c1ccc(Cl)cc1	none
COC(=O)C1C(=O)C=C(Nc2ccc(F)cc2F)CC1c1ccccc1 (centres undefined)	none
COc1ccc(-c2cc(C(F)(F)F)nc(S(=O)(=O)CCCC(=O)Nc3cc(C)on3)n2)cc1OC	Dynein cargo inh -5 (no result: bCat KO growth, SDO1 yeast rescue, PTEN del growth) | Dynein confirm active
COc1cccc(Nc2ncccc2C(=O)NCc2ccccc2)c1	none | Dynein confirm inactive
CCN(CC)c1ccc2cc(-c3nc4ccccc4n3C)c(=O)oc2c1	none
O=[N+]([O-])c1ccc(S(=O)(=O)CC(CN2CCOCC2)N2CCOCC2)cc1 (centres undefined)	none (no result: bCat KO growth, SDO1 yeast rescue, PTEN del growth)
Cc1cccn2c(=O)c(C=O)c(Cl)nc12	Dynein cargo inh -5.9 (no result: Autophagy mod, bCat KO growth, SDO1 yeast rescue, PTEN del growth) | Dynein confirm active
CC1=CC(=O)C(C(C)C)=C/C1=N/OS(=O)(=O)c1ccccc1	Dynein cargo inh -4.2 (no result: Autophagy mod, bCat KO growth, SDO1 yeast rescue, PTEN del growth) | Dynein confirm inactive
COc1ccc(/C=C(/C(=O)c2cccs2)N2C=CC=CC2=C(C#N)C#N)cc1	Dynein cargo inh -3.6 | Dynein confirm inconclusive
COC(=O)c1c(NC(=O)C2(C)Cc3ccccc3C(=O)O2)sc2c1CCCC2 (centres undefined)	none
CCCOC(=O)c1ccc(Oc2c(-c3ccc(O)cc3O)n[nH]c2C)cc1	none
COCCn1c(SCC(=O)Nc2cc(C)on2)nnc1-c1ccco1	none
CC(=O)c1ccc(Sc2nnnn2-c2ccccc2)c([N+](=O)[O-])c1	bCat KO growth 5.7, Dynein cargo inh -4.3 | Dynein confirm inactive
O=C(COC(=O)CCSc1ccc(Cl)cc1)NCc1ccccc1	none
COc1ccc(C(C(=O)NC2CCCC2)N(C(=O)c2ccoc2C)c2ccc(C)cc2)cc1 (centres undefined)	none
Clc1ccc(Oc2nc(N3CCOCC3)nc(N3CCOCC3)n2)cc1	none
